Laboratory results taken from PMC10527666 (Molecular imaging and biology, 2023).

Assays:
α-synuclein fibrils [1] = target: T1, α-synuclein fibrils (Homo sapiens, UniProt P37840); assay: Compound screening, 1-point inhibition of [^3H]BF2846 binding; conditions: read-out: % Inhibition [^3H]BF-2846
Outline: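 Human α-synuclein (C-terminal intein fusion, expressed in E. coli BL21(DE3), purified, quantified by A280) was fibrillised. Fibrils at 100 nM were incubated with 100 nM test compound and 3 nM [³H]BF2846 in 50 mM Tris-HCl pH 7.4, 1 h at 37 °C, with nonspecific binding defined by 0.5 μM BF2846. Samples were GF/C-filtered and scintillation-counted, in triplicate. Bound radioligand was expressed as % of total binding and tested by one-way ANOVA.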

α-synuclein fibrils [2] = target: T1, α-synuclein fibrils; assay: Competition binding assay against [^3H]BF2846
Outline: (§1)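 Fibrils (α-synuclein 50 nM; Aβ42 100 nM) incubated with 3 nM [³H]BF2846 and varying concentrations of test compound in 50 mM Tris-HCl pH 7.4, 1 h at 37 °C. Nonspecific binding was defined with 0.5 μM unlabeled BF2846, and fibril-free filter blanks were run. Samples were GF/C-filtered, washed with 10 mM Tris/150 mM NaCl and scintillation-counted after 12 h, in triplicate. Ki was obtained by nonlinear regression using radioligand Kd.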

Aβ42 fibrils = Aβ42 fibrils (Homo sapiens, UniProt P05067); assay: Competition binding assay against [^3H]BF2846
Aβ42 fibrils, sequence (P05067 672-713 limits assumed): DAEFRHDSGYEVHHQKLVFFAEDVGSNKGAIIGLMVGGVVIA
Outline: as §1

SMILES	inhibition at 0.1 µM (α-synuclein fibrils [1]) [%]	Ki (α-synuclein fibrils [2]) [nM]	Ki (Aβ42 fibrils) [nM]
COc1ccc(C(=O)Nc2cc(-c3ccc(Br)cc3)no2)cc1 [Compound 15, N-(3-(4-bromophenyl)isoxazol-5-yl)-4-methoxybenzamide]	80	11	36.1
COc1ccc(C(=O)Nc2cc(-c3ccc(I)cc3)no2)cc1 [Compound 21, N-(3-(4-iodophenyl)isoxazol-5-yl)-4-methoxybenzamide]		3.6	
